The entries come from a sample that favours hits as a whole.
L major viab: Leishmania major promastigote growth inhibition | Leishmania major promastigotes, resazurin fluorescence viability | inhibition, % at 10 µM | AID 1063 | 9% of 200,000 active; in the data active means inhibition above about 50%;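 further: promastigotes grown with compound for 44 hours at 28 °C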
Dynein cargo inh: blocks dynein driven cargo transport along microtubules. 3617.4 mouse cells, GR-EGFP nuclear translocation imaging; test concentration mostly 20 µM; stimulated with dexamethasone, 1 µM; active compounds read low. z-score, hits read low. 0.47% of 220,000 active;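 active means plate z-score of nuclear minus cytoplasmic receptor signal below a set negative limit, without overly bright fluorescence or cell loss, cut at about -3.5 in these data, passing the limit was not always enough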;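 further: z-score of nuclear minus cytoplasmic ring GR-EGFP intensity difference per well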
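medium = tetracycline-free induction medium containing charcoal-stripped FBS | probe or stimulus = dexamethasone, 1.0 µM final | timing = 48 h induction, then 1 h compound, then 30 min agonist, 37 °C | detection = automated 10x imaging of fixed Hoechst-stained cells | read-out basis = nuclear versus cytoplasmic GR-EGFP signal, averaged per well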
CHOP UPR activ: apoptotic UPR (CHOP) activation. activation, % at 10 µM. CHO-CHOP luciferase reporter, luminescence; percent of tunicamycin response over DMSO baseline. AID 449763. 0.34% of 330,000 active;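 active means at 10 µM dose, activation of 40% or more, normalized to positive control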;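 further: 100% = tunicamycin at 10 µg/mL and 0% = DMSO alone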
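Assay system: CHO cells with stable CHOP pathway luciferase reporter; Buffer or medium: F12 plus 10% serum; Times: 16-18 h cell attachment, then 6 h compound exposure, 37 °C; Signal: luciferase luminescence; Read-out basis: percent activation relative to tunicamycin control; Control set: tunicamycin high control, DMSO low control.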
UPR XBP1 act: activators of adaptive arm of unfolded protein response (XBP1) | activation, % at 20 µM | 0.33% of 330,000 active | CHO-XBP1 luciferase reporter, IRE1-XBP1 UPR activation, luminescence; percent of tunicamycin response, DMSO as zero;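 active means versus positive control, 20 µM dose yields 30% or more activation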;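 further: 100% = tunicamycin at 10 µg/mL and 0% = DMSO only wells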
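Material: IRE1-XBP1 luciferase reporter CHO line / Quantity: one thousand reporter cells per well / Buffer or medium: F12 with 10% serum / Compound: 20 µM single concentration, DMSO 1% / Times: 6 h treatment, 37 °C / Detection: Steady-Glo luciferase glow luminescence, 10 min after reagent addition / Benchmarks: tunicamycin high, DMSO low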
CHOP inh: inhibitors of CHOP induction in ER stress response. CHO-K1 CHOP-promoter luciferase, tunicamycin-induced, 15-18 h. inhibition, % at 10 µM. 3.8% of 220,000 active. AID 2732;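 active means compounds that reduced the stress-induced luciferase reporter signal by more than about 70% of percent inhibition, limit read from the data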;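 further: 0% = tunicamycin plus vehicle and 100% = wells without tunicamycin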
T cruzi inh: T. cruzi replication inhibition. T. cruzi beta-gal in NIH3T3, luminescence, 90 h. inhibition, % (no concentration beside the values). 1.4% of 300,000 active. AID 1885;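 active means mean inhibition across valid replicates above about 55%, limit read from the data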;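 further: signal also drops with host cell toxicity which is not excluded here; 0% = plate median of DMSO wells and 100% = zero luminescence signal; higher percent means less beta-gal luminescence so fewer parasites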
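Assay system: NIH/3T3 host cells with β-galactosidase reporter T. cruzi; input: 5,000 host fibroblasts per well; compound: single 50 nL compound addition per well in DMSO; timing: ≥90 h infection period, 3 h prior cell attachment; measured by: GalScreen β-gal luminescence, detergent lysis, 60 min; evaluation: percent inhibition of parasite-derived β-gal signal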
Numbers without * were called inactive; / = not tested or not shown.

SMILES | L major viab | Dynein cargo inh | CHOP UPR activ | UPR XBP1 act | CHOP inh | T cruzi inh
Cc1ccc(C(=O)O/N=C(\N)c2ccccn2)cc1 | / | / | -9 | -16 | / | 4
Cc1cc(C(=O)CSc2nc(N)cc(=O)[nH]2)c(C)n1-c1ccc(OC(F)F)cc1 | 98* | -0.26 | 3 | -1 | 61 | 20
CCNC(=S)N(Cc1ccc2c(c1)OCO2)C1CC(=O)N(c2ccc(F)cc2)C1=O (configuration not stated) | 6 | 0.23 | -1 | -4 | 73* | -5
O=C(NCCCn1ccnc1)Nc1ccc2c(c1)OCO2 | / | / | 3 | -1 | / | 6
Cc1cc(C(=O)CSc2nc(N)cc(N)n2)c(C)n1-c1cccc(F)c1 | 77* | 0.3 | 1 | 3 | 41 | 1
N#CCC(=O)N1CCN(C=O)CC1 | -6 | -0.23 | 1 | 1 | 3 | -10
NC(=O)c1ccc(NC(=O)CN2C(=O)NC(c3ccccc3)(c3ccccc3)C2=O)cc1 | / | / | 1 | -3 | / | -10
O=C1C(Nc2ccccc2)=C(N2CCCCC2)C(=O)c2ccccc21 | 97* | -0.78 | -2 | 0 | 12 | 48
COC(=O)N1c2ccccc2C=Cc2ccccc21 | / | / | 1 | -4 | / | 3
CC(Sc1nnc(Cc2ccccc2)n1C)C(=O)NC1CC1 (configuration not stated) | / | / | 0 | 0 | / | /
COC(=O)[C@@]12OC[C@]34[C@H]([C@@H](O)[C@@H]1O)[C@@]1(C)C(=O)C(O[C@@H]5OC(CO)[C@@H](O)[C@@H](O)[C@@H]5O)=C[C@@H](C)[C@@H]1C[C@H]3OC(=O)[C@H](OC(=O)/C=C(\C)C(C)(C)OC(C)=O)[C@@H]24 (some centres not stated) | / | / | 1 | -2 | / | /
COc1ccc(CN(CCN(C)C)Cc2ccccc2)c(OC)c1 | 100* | 0.052 | -2 | 1 | 9 | 35
Cc1cccc(N2C(=O)CC(Sc3nc(C)c4c(n3)CCCC4)C2=O)c1 (configuration not stated) | 0 | -0.15 | 0 | -2 | -2 | -1
COc1ccc2nc(NC(=O)CNS(=O)(=O)c3cccs3)sc2c1 | 89* | -0.14 | 0 | -3 | -6 | -2
CC(O)(C#CCN1CCCCC1)c1ccccc1 (configuration not stated) | 24 | 0.65 | 0 | -1 | 16 | -16
Oc1c(Br)cccc1/C=N/c1ncn[nH]1 | / | / | 0 | 1 | / | -13
O=C(COC(=O)Cc1c(F)cccc1Cl)NCc1ccc2c(c1)OCO2 | / | / | 0 | 2 | / | /
CCS(=O)(=O)N1Cc2ccccc2CC1C(=O)Nc1nc2c(C)cccc2s1 (configuration not stated) | 55* | 0.17 | 2 | 1 | -2 | 4
O=C(NC1CCCC1)c1cccc(NC(=O)c2ccco2)c1 | 86* | -0.49 | -1 | 0 | -7 | -11
CCOC(=O)CSc1nc2c([nH]c3ccccc32)c(=O)n1C | -2 | 0.36 | -1 | 2 | 76* | 2
O=C(NNS(=O)(=O)c1ccc(F)cc1)C1CCN(S(=O)(=O)c2ccccc2)CC1 | 4 | -0.31 | -2 | -2 | 8 | -3
COc1cccc(O)c1CN1CCCC(C(=O)c2cccc(C(F)(F)F)c2)C1 (configuration not stated) | 21 | 0.41 | 0 | 0 | 51 | 27
Cc1ccccc1NC(=O)c1ccc(Nc2c([N+](=O)[O-])cc([N+](=O)[O-])c3ccccc23)cc1 | 42 | -1.4 | -1 | -2 | 45 | 63*
CC(=O)c1nn(-c2cccc(Br)c2)cc1C(=O)c1ccc(Br)cc1 | -6 | -0.67 | 2 | 4 | 78* | -10
O=C(CSC1=NC2(CCCCCC2)N=C1c1ccccc1)Nc1ccc2c(c1)OCCO2 | 17 | -1.2 | -2 | -2 | -18 | 39
SMILES | L major viab | Dynein cargo inh | CHOP UPR activ | UPR XBP1 act | CHOP inh | T cruzi inh
Cc1ccc(S(=O)(=O)NCCC(=O)Nc2nnc(C)s2)cc1 | -6 | 1.5 | -1 | -2 | 14 | -16
CCn1c(SCc2nnc(-c3ccccc3)o2)nnc1-c1ccc(S(=O)(=O)N2CCCC2)cc1 | 99* | -0.22 | 0 | 0 | 3 | -5
COCCNC(=O)/C(C#N)=c1\s/c(=C\c2ccccc2OC(F)F)c(=O)n1Cc1ccccc1 | -6 | -0.33 | 1 | 7 | 95* | -9
O=C(/C=C/c1ccc(Cl)cc1)NCc1cccs1 | 53* | -0.76 | 3 | 1 | 15 | -6
CC(OC(=O)C1CCCCC1)C(=O)Nc1cccc([N+](=O)[O-])c1 (configuration not stated) | / | / | 3 | -3 | / | /
COc1c(/C=N/Nc2ccc(C(=O)O)cc2)c(CCN(C)C(C)=O)cc2c1OCO2 | / | 0.41 | 1 | -1 | -11 | -1
COc1ccc(C(=O)NNC(=O)CCC(=O)NNC(=O)c2ccc(OC)cc2)cc1 | / | / | 3 | 0 | / | -2
CCOC(=O)C1CCCN(Cc2nc(N)nc(Nc3ccc(OC)cc3)n2)C1 (configuration not stated) | 4 | 0.26 | -2 | -1 | 4 | -2
CCc1cc2c(Sc3nc4ccccc4s3)ncnc2s1 | 18 | 0.093 | 6 | -3 | -9 | 31
Oc1ccc(Br)cc1/C=N/N1CCCCC1 | 52* | 0.62 | 5 | 2 | 53 | -17
NC(=O)CSc1nc2ccccc2c(=O)n1-c1ccccc1 | / | / | 0 | 2 | / | -3
O=C1NC(=O)/C(=C\c2ccc(Br)o2)S1 | / | / | 1 | 2 | / | 69*
COc1ccc(CC(=O)N2CCN=C2SCc2ccc([N+](=O)[O-])cc2)cc1 | 76* | -2.1 | -1 | -1 | 39 | 13
Cc1cc(C)c(N(C(=O)CN2C(=O)c3ccccc3S2(=O)=O)C(C(=O)NCC2CCCO2)c2ccc(F)cc2)c(C)c1 (configuration not stated) | 69* | 0.073 | 3 | 1 | 53 | 7
Cc1ccc(S(=O)(=O)CCC(=O)OC2CC(C)OC2=O)cc1 (configuration not stated) | / | / | 0 | -2 | / | /
CCOC(=O)C1CCN(Cc2ccc3ccccc3c2)CC1 | / | / | -2 | -2 | / | 3
COc1ccc(C(CNC(=O)c2[nH]c(C)c(C(C)=O)c2C)N2CCOCC2)cc1 (configuration not stated) | / | / | 0 | 1 | / | /
CCOc1ccc(S(=O)(=O)NNC(=S)Nc2ccc(Br)cc2)cc1 | 62* | 1.3 | 0 | -2 | 33 | -13
CCOc1ccccc1N(CC(=O)Nc1cc(OC)ccc1OC)S(C)(=O)=O | 84* | -0.38 | -1 | 3 | -13 | -8
Cc1c(NC(=O)c2ccc(CC(C)C)o2)c(=O)n(-c2ccccc2)n1C | / | / | 2 | 4 | / | -6
